Laboratory results published in ChEMBL document CHEMBL4052623, “Synthesis and antiproteasomal activity of novel O-benzyl salicylamide-based inhibitors built from leucine and phenylalanine” (Eur J Med Chem, 2017).

Tests used:
CCRF-CEM = assay: Antiproliferative activity against human CEM cells after 72 hrs by calcein AM staining based fluorescence assay; assay type: functional
Summary of the method: (§1)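 Cells treated with three-fold compound dilutions in triplicate for 72 h. Calcein AM added afterwards and live-cell fluorescence read at 485/538 nm (ex/em). GI50, the concentration lethal to 50% of tumour cells, calculated from dose-response curves.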

K562 = assay: Antiproliferative activity against human K562 cells after 72 hrs by calcein AM staining based fluorescence assay; assay type: functional; settings: K562, 72 h; summary of the method: as §1
U-266 = assay: Antiproliferative activity against human U266 cells after 72 hrs by calcein AM staining based fluorescence assay; assay type: functional; settings: U-266, 72 h; summary of the method: as §1
[1] = molecular target: T1, Proteasome Macropain subunit MB1 (Homo sapiens, UniProt P28074); assay: Inhibition of chymotrypsin-like activity of 26S proteasome beta 5 subunit in human U266 cells using Suc-LLVY-aminoluciferin as substrate after 1 hr by Proteosome-Glo luminescence assay; assay type: cell-based
T1 sequence (P28074 whole entry): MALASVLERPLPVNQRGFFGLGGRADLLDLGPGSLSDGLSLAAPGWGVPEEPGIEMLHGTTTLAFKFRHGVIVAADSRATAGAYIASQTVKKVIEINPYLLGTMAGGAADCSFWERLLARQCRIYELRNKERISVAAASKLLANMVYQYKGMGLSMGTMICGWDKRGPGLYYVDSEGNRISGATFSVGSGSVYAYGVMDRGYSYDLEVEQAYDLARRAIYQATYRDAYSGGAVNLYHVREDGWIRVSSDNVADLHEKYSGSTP
Summary of the method: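 U266 multiple myeloma cells plated at 20,000 cells/well and exposed to varying compound concentrations for 1 h at 37 °C, in duplicate. 26S proteasome activity measured immediately as luciferase-coupled hydrolysis of the β5 substrate Suc-LLVY-aminoluciferin (Proteasome-Glo), read by luminescence. Activity normalised to untreated cells; IC50 derived from dose-response curves.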

[2] = molecular target: T2, Proteasome Macropain subunit MB1 (Homo sapiens) (UniProt P28074); assay: Inhibition of chymotrypsin like activity of 26S proteasome beta 5 subunit in human U266 cells assessed as residual activity using N-Suc-LLVY-AMC as substrate at 10 uM preincubated for 1 hr followed by substrate addition and measured after 4 hrs by fluorescence assay relative to control; assay type: cell-based
T2 sequence (whole entry): T1 sequence (P28074 whole entry)

[3] = molecular target: Proteasome Macropain subunit (Homo sapiens) (UniProt P49721); assay: Inhibition of trypsin like activity of 26S proteasome beta 2 subunit in human U266 cells assessed as residual activity using […] as substrate at 10 uM preincubated for 1 hr followed by substrate addition and measured after 4 hrs by fluorescence assay relative to control; assay type: cell-based
[4] = molecular target: T3, Proteasome component C5 (Homo sapiens) (UniProt P20618); assay: Inhibition of caspase like activity of 26S proteasome beta 1 subunit in human U266 cells assessed as residual activity using […] as substrate at 10 uM preincubated for 1 hr followed by substrate addition and measured after 4 hrs by fluorescence assay relative to control; assay type: cell-based
T3 sequence (whole entry): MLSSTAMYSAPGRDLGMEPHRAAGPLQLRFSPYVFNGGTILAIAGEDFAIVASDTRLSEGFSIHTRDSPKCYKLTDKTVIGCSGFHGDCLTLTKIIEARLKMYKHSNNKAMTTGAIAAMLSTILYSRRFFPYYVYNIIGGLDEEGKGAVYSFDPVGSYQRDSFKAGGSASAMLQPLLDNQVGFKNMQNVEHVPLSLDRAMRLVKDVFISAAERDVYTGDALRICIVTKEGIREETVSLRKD

Proteasome Macropain subunit (Homo sapiens), sequence (P49721 whole entry): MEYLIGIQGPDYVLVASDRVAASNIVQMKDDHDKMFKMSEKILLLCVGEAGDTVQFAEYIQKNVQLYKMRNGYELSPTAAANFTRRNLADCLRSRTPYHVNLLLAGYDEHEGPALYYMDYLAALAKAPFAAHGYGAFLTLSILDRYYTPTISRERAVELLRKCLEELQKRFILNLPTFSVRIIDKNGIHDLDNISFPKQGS

Row | SMILES | GI50 (CCRF-CEM) | GI50 (K562) | IC50 [1] | Activity [2] | Activity [3] | Activity [4] | GI50 (U-266)
1 | CON(C)C(=O)[C@H](CC(C)C)NC(=O)[C@H](CC(C)C)NC(=O)[C@H](CC(C)C)NC(=O)c1cc(Cl)ccc1OCc1ccccc1 | 30.6 µM | 55.6 µM | – | – | – | – | 55.2 µM
2 | CC(C)C[C@H](NC(=O)c1cc(Cl)ccc1OCc1ccccc1)C(=O)N[C@@H](Cc1ccccc1)C(=O)N[C@@H](C=O)CC(C)C | 0.4 µM | 0.73 µM | 0.075 µM | 20.7% | > 100% | 19.7% | 0.21 µM
3 | CON(C)C(=O)[C@H](CC(C)C)NC(=O)c1cc(Cl)ccc1OCc1ccccc1 | 45.2 µM | 42.7 µM | – | – | – | – | 54.1 µM
4 | CON(C)C(=O)[C@H](Cc1ccccc1)NC(=O)[C@H](Cc1ccccc1)NC(=O)[C@H](CC(C)C)NC(=O)c1cc(Cl)ccc1OCc1ccccc1 | 35.7 µM | 34.7 µM | – | – | – | – | 56.3 µM
5 | CON(C)C(=O)[C@H](Cc1ccccc1)NC(=O)[C@H](CC(C)C)NC(=O)c1cc(Cl)ccc1OCc1ccccc1 | 19.5 µM | 22.5 µM | – | – | – | – | 81.9 µM
6 | CC(C)C[C@@H](C=O)NC(=O)c1cc(Cl)ccc1OCc1ccccc1 | 24.3 µM | 23.6 µM | > 1 µM | 68.8% | 57.5% | 68.2% | 55.8 µM
7 | CON(C)C(=O)[C@H](CC(C)C)NC(=O)[C@H](Cc1ccccc1)NC(=O)c1cc(Cl)ccc1O | 64.1 µM | 90.9 µM | – | – | – | – | 71.6 µM
8 | CON(C)C(=O)[C@@H](CC(C)C)NC(=O)[C@H](CC(C)C)NC(=O)[C@H](CC(C)C)NC(=O)c1cc(Cl)ccc1OCc1ccccc1 | 11.5 µM | 34 µM | – | – | – | – | 23.7 µM
9 | COC(=O)[C@H](CC(C)C)NC(=O)[C@H](Cc1ccccc1)NC(=O)[C@H](CC(C)C)NC(=O)c1cc(Cl)ccc1OCc1ccccc1 | 48.5 µM | 58.5 µM | – | – | – | – | 83.7 µM
10 | CC(C)CC(C=O)NC(=O)[C@H](Cc1ccccc1)NC(=O)c1cc(Cl)ccc1OCc1ccccc1 (some centres undefined) | 15.1 µM | 17.3 µM | > 1 µM | 95% | 92% | 39.9% | 17.7 µM
11 | CON(C)C(=O)[C@H](Cc1ccccc1)NC(=O)c1cc(Cl)ccc1OCc1ccccc1 | 65.2 µM | 50.9 µM | – | – | – | – | 92.3 µM
12 | CC(C)C[C@@H](C=O)NC(=O)[C@H](CC(C)C)NC(=O)[C@H](CC(C)C)NC(=O)c1cc(Cl)ccc1OCc1ccccc1 | 0.41 µM | 0.76 µM | 0.057 µM | 11.8% | 54.2% | 34.6% | 0.2 µM
13 | COC(=O)[C@H](CC(C)C)NC(=O)[C@H](CC(C)C)NC(=O)[C@H](CC(C)C)NC(=O)c1cc(Cl)ccc1OCc1ccccc1 | 48.4 µM | 87.5 µM | – | – | – | – | 84.9 µM
14 | CON(C)C(=O)[C@H](Cc1ccccc1)NC(=O)[C@H](CC(C)C)NC(=O)[C@H](CC(C)C)NC(=O)c1cc(Cl)ccc1OCc1ccccc1 | 15.1 µM | 44.2 µM | – | – | – | – | 47.2 µM
15 | CON(C)C(=O)[C@@H](CC(C)C)NC(=O)[C@H](Cc1ccccc1)NC(=O)[C@H](CC(C)C)NC(=O)c1cc(Cl)ccc1OCc1ccccc1 | 17.6 µM | 28.9 µM | – | – | – | – | 22.6 µM
16 | CON(C)C(=O)[C@H](CC(C)C)NC(=O)[C@H](CC(C)C)NC(=O)c1cc(Cl)ccc1O | 63 µM | 98.1 µM | – | – | – | – | 69 µM
17 | O=C[C@H](Cc1ccccc1)NC(=O)[C@H](Cc1ccccc1)NC(=O)c1cc(Cl)ccc1OCc1ccccc1 | 15.5 µM | 27.1 µM | > 1 µM | 97.3% | 78.4% | 71.5% | 21.7 µM
18 | CON(C)C(=O)[C@@H](CC(C)C)NC(=O)[C@H](Cc1ccccc1)NC(=O)c1cc(Cl)ccc1OCc1ccccc1 | 32.2 µM | 25.8 µM | – | – | – | – | 67.4 µM
19 | CON(C)C(=O)[C@H](CC(C)C)NC(=O)[C@H](CC(C)C)NC(=O)c1cc(Cl)ccc1OCc1ccccc1 | 22.2 µM | 33.2 µM | – | – | – | – | 35.2 µM
20 | CC(C)C[C@H](NC(=O)c1cc(Cl)ccc1O)C(=O)N[C@H](C=O)Cc1ccccc1 | 27.7 µM | 57.9 µM | > 1 µM | > 100% | 81% | > 100% | 64.9 µM

Further molecules by falling GI50 (CCRF-CEM), results first:

Row | GI50 (CCRF-CEM) | GI50 (K562) | IC50 [1] | Activity [2] | Activity [3] | Activity [4] | SMILES | GI50 (U-266)
21 | 68.2 µM | > 100 µM | – | – | – | – | COC(=O)[C@@H](CC(C)C)NC(=O)[C@H](Cc1ccccc1)NC(=O)[C@H](CC(C)C)NC(=O)c1cc(Cl)ccc1OCc1ccccc1 | 88.5 µM
22 | 58.6 µM | > 100 µM | – | – | – | – | CON(C)C(=O)[C@H](CC(C)C)NC(=O)c1cc(Cl)ccc1O | > 100 µM
23 | 55.5 µM | 99.1 µM | – | – | – | – | CON(C)C(=O)[C@H](Cc1ccccc1)NC(=O)c1cc(Cl)ccc1O | 72.4 µM
24 | 54.2 µM | 79.5 µM | – | – | – | – | CON(C)C(=O)C(Cc1ccccc1)NC(=O)[C@H](Cc1ccccc1)NC(=O)c1cc(Cl)ccc1O (some centres undefined) | 68.7 µM
25 | 51 µM | > 100 µM | – | – | – | – | COC(=O)[C@@H](CC(C)C)NC(=O)[C@H](CC(C)C)NC(=O)[C@H](CC(C)C)NC(=O)c1cc(Cl)ccc1OCc1ccccc1 | 82 µM
26 | 48.2 µM | 93.6 µM | – | – | – | – | CON(C)C(=O)[C@H](Cc1ccccc1)NC(=O)[C@H](CC(C)C)NC(=O)c1cc(Cl)ccc1O | 79.2 µM
27 | 48 µM | 72 µM | – | – | – | – | COC(=O)[C@H](Cc1ccccc1)NC(=O)[C@H](Cc1ccccc1)NC(=O)[C@H](CC(C)C)NC(=O)c1cc(Cl)ccc1OCc1ccccc1 | 82.1 µM
28 | 31.4 µM | 70.3 µM | – | – | – | – | COC(=O)[C@H](Cc1ccccc1)NC(=O)[C@H](CC(C)C)NC(=O)[C@H](CC(C)C)NC(=O)c1cc(Cl)ccc1OCc1ccccc1 | 72.2 µM
29 | 28.6 µM | 29.6 µM | – | – | – | – | CON(C)C(=O)[C@H](Cc1ccccc1)NC(=O)[C@H](Cc1ccccc1)NC(=O)c1cc(Cl)ccc1OCc1ccccc1 | 72.1 µM
30 | 19 µM | 16.4 µM | – | – | – | – | CON(C)C(=O)[C@H](CC(C)C)NC(=O)[C@H](Cc1ccccc1)NC(=O)[C@H](CC(C)C)NC(=O)c1cc(Cl)ccc1OCc1ccccc1 | 48.6 µM
31 | 17.7 µM | 33.3 µM | > 1 µM | 70.8% | 70.2% | 53% | O=C[C@H](Cc1ccccc1)NC(=O)c1cc(Cl)ccc1OCc1ccccc1 | 63.8 µM
32 | 17.2 µM | 30.9 µM | – | – | – | – | CON(C)C(=O)[C@H](CC(C)C)NC(=O)[C@H](Cc1ccccc1)NC(=O)[C@H](CC(C)C)NC(=O)c1cc(Cl)ccc1O | 32.8 µM
33 | 16.3 µM | 22.2 µM | – | – | – | – | CON(C)C(=O)[C@H](Cc1ccccc1)NC(=O)[C@H](Cc1ccccc1)NC(=O)[C@H](CC(C)C)NC(=O)c1cc(Cl)ccc1O | 23.1 µM
34 | 16.3 µM | 21 µM | > 1 µM | 84.3% | 88.1% | 35.3% | CC(C)CC(C=O)NC(=O)[C@H](CC(C)C)NC(=O)c1cc(Cl)ccc1OCc1ccccc1 (some centres undefined) | 37 µM
35 | 11 µM | 16.3 µM | > 1 µM | 85.2% | 85.9% | 67.8% | CC(C)C[C@H](NC(=O)c1cc(Cl)ccc1OCc1ccccc1)C(=O)N[C@H](C=O)Cc1ccccc1 | 14.8 µM
36 | 10.8 µM | 27.3 µM | – | – | – | – | CC(C)C[C@H](NC(=O)c1cc(Cl)ccc1O)C(=O)N[C@@H](Cc1ccccc1)C(=O)N[C@H](CO)Cc1ccccc1 | 18.9 µM
37 | 8.45 µM | 22.4 µM | – | – | – | – | CC(C)C[C@@H](CO)NC(=O)[C@H](Cc1ccccc1)NC(=O)[C@H](CC(C)C)NC(=O)c1cc(Cl)ccc1O | 11.8 µM
38 | 0.58 µM | 0.98 µM | 0.182 µM | 18% | 74.3% | 35.5% | CC(C)C[C@H](NC(=O)c1cc(Cl)ccc1OCc1ccccc1)C(=O)N[C@@H](CC(C)C)C(=O)N[C@@H](C=O)CC(C)C | 0.38 µM
